# Most compounds without a hit are left out; they make up all but 4.8% or so of the library.
# UPR CHOP act: activators of apoptotic arm of unfolded protein response (CHOP). CHO-CHOP luciferase reporter, UPR activation, luminescence; percent of tunicamycin response over DMSO baseline. activation, % at 10 µM. hit rate 0.34% among 330,000;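 active = at 10 µM dose, activation of 40% or more, normalized to positive control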;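 also: 100% = tunicamycin at 10 µg/mL and 0% = DMSO alone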
#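 Assay system: CHO cells with stable CHOP pathway luciferase reporter; Buffer or medium: F12 plus 10% serum; Times: 16-18 h cell attachment, then 6 h compound exposure, 37 °C; Signal: luciferase luminescence; Read-out basis: percent activation relative to tunicamycin control; Control set: tunicamycin high control, DMSO low control.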
# Mdm2-MdmX inh: disrupts the human Mdm2-MdmX interaction | O15151+Q00987 | SaOS-2 split-luciferase Mdm2/MdmX complementation, luminescence | inhibition, % at 8 µM | hit rate 3% among 330,000;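 active = inhibition of at least 50% at 8 µM in the primary screen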
# Target sequence (O15151 whole entry, looked up): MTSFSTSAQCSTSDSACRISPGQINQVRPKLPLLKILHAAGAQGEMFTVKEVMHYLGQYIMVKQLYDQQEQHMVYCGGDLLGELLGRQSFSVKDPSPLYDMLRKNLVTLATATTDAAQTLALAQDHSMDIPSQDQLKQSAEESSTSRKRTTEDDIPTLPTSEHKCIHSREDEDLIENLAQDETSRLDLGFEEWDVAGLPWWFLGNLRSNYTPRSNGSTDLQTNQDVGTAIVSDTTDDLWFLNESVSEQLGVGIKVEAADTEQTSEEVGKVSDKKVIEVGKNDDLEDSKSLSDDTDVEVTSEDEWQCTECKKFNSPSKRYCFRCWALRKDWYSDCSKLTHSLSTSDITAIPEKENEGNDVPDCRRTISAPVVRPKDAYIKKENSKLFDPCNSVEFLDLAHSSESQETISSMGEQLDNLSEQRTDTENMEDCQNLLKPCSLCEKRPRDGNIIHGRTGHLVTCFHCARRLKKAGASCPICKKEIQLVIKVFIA
# Target sequence (Q00987 whole entry, looked up): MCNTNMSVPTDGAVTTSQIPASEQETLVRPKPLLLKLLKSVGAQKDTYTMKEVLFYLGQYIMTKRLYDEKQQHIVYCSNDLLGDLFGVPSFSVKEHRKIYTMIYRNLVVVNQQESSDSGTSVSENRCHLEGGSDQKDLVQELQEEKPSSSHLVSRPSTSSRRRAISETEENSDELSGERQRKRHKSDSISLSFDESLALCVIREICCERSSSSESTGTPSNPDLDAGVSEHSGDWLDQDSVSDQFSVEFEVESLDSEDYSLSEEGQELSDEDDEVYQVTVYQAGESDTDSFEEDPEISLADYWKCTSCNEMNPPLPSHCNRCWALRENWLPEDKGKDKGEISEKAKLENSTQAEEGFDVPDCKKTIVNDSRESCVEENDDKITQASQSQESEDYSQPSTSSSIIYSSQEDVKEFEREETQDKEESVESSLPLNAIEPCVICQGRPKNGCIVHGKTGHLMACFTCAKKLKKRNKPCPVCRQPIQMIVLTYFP
# UPR XBP1 act: activators of adaptive arm of unfolded protein response (XBP1); CHO-XBP1 luciferase reporter, IRE1-XBP1 UPR activation, luminescence; percent of tunicamycin response, DMSO as zero; activation, % at 20 µM; hit rate 0.33% among 330,000; AID 463104;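 active = versus positive control, 20 µM dose yields 30% or more activation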;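 also: 100% = tunicamycin at 10 µg/mL and 0% = DMSO only wells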
#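 Material: IRE1-XBP1 luciferase reporter CHO line / Quantity: one thousand reporter cells per well / Buffer or medium: F12 with 10% serum / Compound: 20 µM single concentration, DMSO 1% / Times: 6 h treatment, 37 °C / Detection: Steady-Glo luciferase glow luminescence, 10 min after reagent addition / Benchmarks: tunicamycin high, DMSO low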
# CSC inhib: blocks cancer stem cells | cancer stem cell-like cells viability, luminescence | inhibition, % at 7.5 µM | hit rate 1.1% among 300,000; in the data active = inhibition above about 75%; inconclusive = no clear call, values can overlap the other calls; tested in HMLE shEcad cells
# SKKanGAS inh: SKKanGAS growth inhibition | hit rate 1.3% among 300,000 | inhibition, % at 7.5 µM | S. pyogenes SKKanGAS, kanamycin growth, BacTiter-Glo, 6 h;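 active = mean replicate score, as percent of positive control median, at least 50; inconclusive = mean below 50 but one replicate at or above 50; inactive = mean and every replicate below 50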;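 also: strain carries kanamycin resistance gene driven by streptokinase promoter and grows in 40 µg/ml kanamycin; loss of luminescence reflects streptokinase promoter inhibition or plain growth inhibition; 0% = median of DMSO wells and 100% = positive control at its reference dose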
# Beta cell apopt: beta cell apoptosis inhibition; INS-1E cytokine-induced death, ATP luminescence, 48 h; percent of positive-control rescue, neutral wells zero; protection from apoptosis, % (concentration not given with the values); hit rate 0.8% among 300,000;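 active = Every replicate reaches about 75%, or at least half do and their mean reaches it too, limit read from the data; inconclusive = At least half of replicates reach the limit but their mean does not; inactive = Under half of replicates reach the limit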;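 also: 0% = cytokine-treated negative control wells and 100% = positive control rescue; higher means more ATP so stronger rescue from cytokine killing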
# * = called active by the depositor; ? = inconclusive; · = not tested or not shown.
SMILES,UPR CHOP act,Mdm2-MdmX inh,UPR XBP1 act,CSC inhib,SKKanGAS inh,Beta cell apopt
COc1ccc2c3c(cccc13)C(=O)N(O)C2=O,·,·,·,6.5,7.5,-0.2
CCCCC(=O)Nc1nc(C)c(-c2csc(Nc3cc(OC)ccc3OC)n2)s1,1.3,39.1,1.7,81.3*,9.4,2.7
CC(/C=C1\SC(=S)N(CCCC(=O)Nc2ccc(C(=O)O)cc2)C1=O)=C\c1ccccc1,4.5,1.1,-2.9,·,120.6*,3.1
COc1cc(C(=O)N/N=C/c2ccc(OC(=O)c3ccccc3Cl)c(OC)c2)ccc1O,3.0,17.3,2.9,-14.7,66.4*,-3.2
Oc1cccc2ccc(/C=C/c3ccccc3Cl)nc12,19.1,-46.7,-0.2,61.5,98.9*,55.9
COc1cccc(C(=O)NC(=S)N2CCN(c3ccc(C(F)(F)F)cc3[N+](=O)[O-])CC2)c1,1.1,10.4,-3.5,-8.0,70.3*,·
CC(=O)Nc1ccc(NC(=O)c2cccc3c2-c2ccccc2C3=O)cc1,-1.6,-2.0,-5.8,14.4,-14.5,2.8
Cc1nnc(SCC2=C(C(=O)O)N3C(=O)C(NC(=O)COc4ccccc4)C3SC2)s1 (stereo not given),0.7,17.8,-3.8,·,·,·
C#CCOCCOCCOCCNc1nc(N2CCN(C(=O)CCCCCCCCCCNC(=O)[C@H]([C@@H](C)CC)n3cc(CCCCN=C(N)N)nn3)CC2)nc(N2CCN(C(=O)CCCCCCCCCCNC(=O)[C@H](CCCCN)n3cc(C)nn3)CC2)n1,1.3,18.3,14.7,22.1,·,98.0*
O=C(CSCc1cc(=O)n2ccsc2n1)Nc1ccccc1,1.1,-9.5,-2.3,-4.9,-0.6,-5.3
Oc1ccccc1C1CCCCC1c1ccccc1 (stereo not given),·,·,·,75.6*,?,13.3
O=C(c1cc(COc2cccc(C(F)(F)F)c2)on1)N1CCC(c2ccncc2)CC1,5.3,26.1,0.1,31.3,-23.1,111.3*
CCN(Cc1ccncc1)Cc1nc(Cc2ccccc2Cl)no1,-1.2,1.4,-1.9,-8.4,-6.2,28.6
Cc1nn(-c2ccccc2)c2sc(-c3n[nH]c(=S)o3)cc12,-2.2,18.2,1.9,17.3,79.9*,4.5
CCc1ccc(OC(C)C(=O)Nc2ccccc2C(=O)N2CCOCC2)cc1 (stereo not given),0.3,16.0,-4.7,-22.8,0.3,-12.3
CCN(CC)c1nc(SCCOC(=O)Nc2ccccc2)nc(N(CC)CC)n1,0.1,17.5,3.9,80.6*,10.1,7.8
O=C(CNCc1ccc(Cl)cc1)Nc1ccc(C(=O)N2CCCCCC2)cc1,-0.4,4.6,-2.4,-7.1,-0.4,-3.6
COc1cc(/C=C2/SC(=S)NC2=O)ccc1OS(=O)(=O)c1ccc(C)cc1,-0.4,35.5,-1.1,102.4*,28.7,38.8
COc1cc(CO)c(OC)c([N+](=O)[O-])c1,0.7,0.7,1.6,-5.1,-2.0,-4.5
NC(=O)C1CCN(C(=O)c2ccc(-c3ccccc3Cl)o2)CC1,5.9,-37.8,1.0,-12.0,·,-5.5
COc1ccc(-n2c(SCC(=O)Nc3ccccc3)nc(O)cc2=O)cc1,-0.8,2.5,-3.5,-6.5,49.6*,-0.8
C=CCn1c(NC(=O)c2ccccc2)nc2ccccc21,4.7,21.1,-0.5,12.0,65.4*,·
Cc1ccc(NNC(=O)c2c(C)noc2C)cc1Cl,-1.6,13.6,-3.2,98.1*,-11.8,2.9
O=C(NCc1ccc2c(c1)OCO2)C(=O)NCC1OCCCN1S(=O)(=O)c1ccc(F)cc1 (stereo not given),3.2,18.9,-1.7,6.5,8.1,1.7
Cc1cccc2cc(-c3ccccc3)c(-c3ccccc3)c[n+]12,·,·,·,11.9,5.7,99.0*
SMILES,UPR CHOP act,Mdm2-MdmX inh,UPR XBP1 act,CSC inhib,SKKanGAS inh,Beta cell apopt
COc1ccc(/C=C2\Sc3ccc(C(=O)NCC4CCCO4)cc3N(C)C2=O)cc1 (stereo not given),3.9,11.9,-0.5,7.8,91.8*,-5.1
COc1ccc(-c2c(C#N)c(N)nc3sc(C(=O)c4ccccc4)c(N)c23)cc1,·,·,·,31.4,52.9*,-1.4
O=C(NCc1ccc2c(c1)OCO2)c1ccccc1Cl,3.7,-18.9,0.9,-4.5,-8.7,-0.9
c1cnc(N2CCN(Cc3c[nH]c4ccccc34)CC2)nc1,7.5,3.7,2.4,-21.8,0.3,105.8*
COc1ccc(NC(=O)Nc2ccc3c(c2)N(C)C(=O)CS3)cc1OC,0.4,35.4,-0.6,-14.1,11.9,0.6
O=C(CSc1ccc2ccccc2c1Br)Nc1cccc(S(=O)(=O)NC2=NCCCCC2)c1,0.2,-11.1,-3.2,90.8*,19.2,1.5
COc1ccc(-n2c(SCC(=O)Nc3cccc4ccccc34)nc(O)cc2=O)cc1,1.1,13.5,-2.7,-9.7,31.7,-10.8
COc1ccc(-c2cn(Cc3ccc(C(=O)c4ccccc4)cc3)nn2)cc1,5.0,-15.6,0.9,51.4,12.5,106.2*
CCN(CC)C(=O)c1oc2ccc(S(=O)(=O)N3CC(C)CC(C)C3)cc2c1C (stereo not given),3.6,34.9,-0.4,-4.9,-1.7,63.1
CC(C)CCNc1nc(-c2ccco2)c2c(c1C#N)CCCC2,-1.5,30.1,-2.9,79.8*,41.1,-6.1
C(=N\n1cnnc1)/c1ccc(OCc2ccccc2)cc1,0.8,15.4,-0.6,3.9,-2.1,-0.7
O=C1CC(c2cccnc2)c2cc3c(cc2N1)OCCO3 (stereo not given),-3.9,0.9,-1.8,-2.3,-3.6,1.8
COc1ccc(C2C(C(=O)c3ccccc3)=C(C)Nc3nc4ccccc4n32)c(OC)c1 (stereo not given),-0.7,30.9,-6.6,-2.9,88.7*,·
C[C@H](CO)N1C[C@H](C)[C@@H](CN(C)S(C)(=O)=O)Oc2c(NC(=O)Nc3ccccc3)cccc2C1=O,-2.5,-9.6,1.6,·,·,·
CCCCNC(=O)COC(=O)c1c2c(nc3ccccc13)/C(=C/c1cccs1)CC2,·,·,·,66.6,·,67.5
CS(=O)(=O)c1ccc(Cl)c(NC(=O)C2CCN(S(=O)(=O)c3cccs3)CC2)c1,0.9,0.2,-2.9,-12.8,·,-0.5
CCOc1cc(C2NC(=O)NC(C)=C2C(=O)OCC2CCCCC2)ccc1O (stereo not given),0.3,20.3,-3.1,-18.7,1.1,-9.5
CC(C)c1ccc(S(=O)(=O)/N=C2/C=C(Sc3ncn[nH]3)C(=O)c3ccccc32)cc1,·,·,·,104.7*,·,132.4*
CC(=O)Nc1ccc(OCC(O)CN2CCN(c3cc(Cl)ccc3C)CC2)cc1 (stereo not given),-2.5,11.1,2.0,84.5*,-10.4,·
c1ccc(Nc2nc3ccccc3[nH]2)nc1,4.9,-17.2,-0.1,5.1,62.2*,·
COCc1ccc(-c2c(-c3cccc(OC)c3)sc3ccc(OC)cc23)cc1,0.4,-0.5,-2.3,47.3,·,0.0
